Data published in ChEMBL document CHEMBL3244257, “Effects of deuteration on locomotor activity of amphetamine” (J Med Chem, 1978).

Assays:
[1] = tested on: Mus musculus; assay: Induction of spontaneous locomotor activity in Swiss-Webster albino mouse assessed as time required to show activity at 27.2 umol/kg, ip measured every 10 mins in first hour followed by every hour for 5 hrs; format: functional
How it was run: (§1)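 Mice weighing 22–24 g, acclimated at least 2 weeks, fed and watered freely until testing, and split into groups of five, each mouse used once. Sulfate salts in normal saline given ip at 0.2 mL/10 g. Controls received saline. Activity was counted as photocell beam interruptions in six-beam circular cages. Tests ran between 11:00 a.m. and 5:00 p.m.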

[2] = Acute toxicity in ip dosed Swiss-Webster mouse measured for 24 hrs; format: organism-based; settings: in vivo
How it was run: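 Groups of mice given three intraperitoneal doses (313, 353 and 394 μM/kg), 14–22 mice per dose, observed for 24 h. LD50 in mg/kg derived from regression dose-response curves by the Litchfield and Wilcoxon method.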

[3] = Potency ratio of compound LD50 to protioamphetamine LD50 for ip dosed Swiss-Webster mouse; format: ADME, organism-based; settings: in vivo
[4] = tested on: Mus musculus; assay: Induction of spontaneous locomotor activity in Swiss-Webster albino mouse assessed as total activity AUC at 27.2 umol/kg, ip; format: functional, organism-based; settings: tested as the 2H-labelled form; how it was run: as §1
[5] = tested on: Mus musculus; assay: Induction of spontaneous locomotor activity in Swiss-Webster albino mouse assessed as total activity AUC at 10.6 mg/kg, ip; format: functional, organism-based; parameters: dose 10.6 mg/kg; settings: tested as the 2H-labelled form; how it was run: as §1
[6] = tested on: Mus musculus; assay: Induction of spontaneous locomotor activity in Swiss-Webster albino mouse assessed as time required to show activity at 10 mg/kg, ip measured every 10 mins in first hour followed by every hour for 5 hrs; format: functional; settings: route intraperitoneal; how it was run: as §1
[7] = tested on: Mus musculus; assay: Induction of spontaneous locomotor activity in Swiss-Webster albino mouse assessed as total activity AUC at 10 mg/kg, ip; format: functional, organism-based; parameters: dose 10 mg/kg; how it was run: as §1
[8] = tested on: Mus musculus; assay: Induction of spontaneous locomotor activity in Swiss-Webster albino mouse assessed as time required to show activity at 10.6 mg/kg, ip measured every 10 mins in first hour followed by every hour for 5 hrs; format: functional; settings: route intraperitoneal; how it was run: as §1

SMILES | Time [1] [min] | LD50 at 24 h [2] [mg/kg] | AUC [4] [cm2] | other results
O=S(=O)(O)O.[2H]C([2H])([2H])C([2H])(N)C([2H])([2H])c1ccccc1 (racemic) | 100 | 143 | – | selectivity ratio [3]: 1.16
CC(N)Cc1ccccc1 (racemic; 3) | – | – | 367 | –
CC(N)Cc1ccccc1 (racemic) | – | – | – | AUC [5]: 350 cm2
C[C@H](N)Cc1ccccc1.C[C@H](N)Cc1ccccc1.O=S(=O)(O)O [DEXTROAMPHETAMINE SULFATE] | – | 123 | – | Time [6]: 70 min; AUC [7]: 350 cm2
O=S(=O)(O)O.[2H]C(C)(N)Cc1ccccc1 (racemic) | 100 | – | – | –
CC(N)Cc1ccccc1 (racemic; 6) | – | – | 374 | –
CC(N)Cc1ccccc1 (racemic; 4) | – | – | 370 | –
O=S(=O)(O)O.[2H]c1c([2H])c([2H])c(C([2H])([2H])C(C)N)c([2H])c1[2H] (racemic) | 80 | 140 | – | selectivity ratio [3]: 1.13
O=S(=O)(O)O.[2H]C(C)(N)C([2H])([2H])c1ccccc1 (racemic) | 105 | – | – | –
CC(N)Cc1ccccc1 (racemic; 2) | – | – | 349 | –
O=S(=O)(O)O.[2H]c1c([2H])c([2H])c(C([2H])([2H])C([2H])(N)C([2H])([2H])[2H])c([2H])c1[2H] (racemic) | – | 149 | – | Time [8]: 120 min; selectivity ratio [3]: 1.2
CC(N)Cc1ccccc1 (racemic; 5) | – | – | 355 | –
O=S(=O)(O)O.[2H]C(c1ccccc1)C(C)N (racemic) | 75 | – | – | –
